Assay results taken from the array DNA melting data of Ke et al. (doi:10.1101/2024.01.08.574731).

Tests used:
[1] = folding enthalpy; higher = less favourable; fluorescence melt of hairpins on a sequencing array, two-state fit; settings: sodium 0.088 M
Summary of the method: (§1)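 With Cy3 and quencher oligos annealed, library hairpins on a sequenced MiSeq flow cell were imaged for Cy3 fluorescence in 50 mM Na-HEPES pH 8.0, 25 mM NaCl, in 2.5 °C steps up to 60 °C. Melting temperature and folding enthalpy were derived from bootstrapped two-state fits of signals normalised to pre-quench Cy3 and to control constructs. Four replicates were combined by inverse variance, with fitted temperatures raised by 9.35 °C to match UV melts.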

[2] = melting temperature; fluorescence melt of hairpins on a sequencing array, two-state fit, raised by 9.35 °C to match UV melts; settings: sodium 0.088 M
Summary of the method: as §1

Row | Sequence | folding enthalpy [1] | Tm [2]
1 | GATCTAGAGGTAGATC ((((((....)))))) | -24.4 kcal/mol | 35.1 °C
2 | GTGTTTCGAAAGAACCAC (((.(((....))).))) | -30.7 kcal/mol | 43 °C
3 | GGTCGAGGAAACCCGACC (((((.(....).))))) | -49.6 kcal/mol | 54.1 °C
4 | CGTACGGAAACGTGACG ((((((....))).))) | -25.9 kcal/mol | 41.1 °C
5 | GAAGGCGGAAACGCCTCC (.(((((....))))).) | -8.57 kcal/mol | 42.3 °C
6 | GTCGGCGGAAACGCCAAC ((.((((....)))).)) | -12.7 kcal/mol | 48.2 °C
7 | GCCTGGCGAAAGCTACGC ((.(.((....)).).)) | -6.66 kcal/mol | 37.8 °C
8 | GTACGCCCGAAAGGGTAC (((..(((....)))))) | -11.4 kcal/mol | 33.2 °C
9 | GTAATTGGAAACGATTAC (((((.(....).))))) | -32.4 kcal/mol | 38.1 °C
10 | GTCAACGAAAGTTGTGAC ((((((....)))..))) | -10.8 kcal/mol | 33 °C
11 | GCACGAGAAATCGTGC ((((((....)))))) | -32 kcal/mol | 68.6 °C
12 | CGAACCGGAAACGGATCG (((.(((....))).))) | -27.6 kcal/mol | 51.6 °C
13 | GAGAGAGAAATCTCTC ((((((....)))))) | -27.6 kcal/mol | 45.8 °C
14 | GCTGTGCGAAAGCATAGC (((.(((....))).))) | -57.9 kcal/mol | 59.4 °C
15 | GATCAGTACTCTGATC ((((((....)))))) | -43.4 kcal/mol | 50.4 °C
16 | GAAGGCGAAAGCCAGTTC ((((((....)))..))) | -10.2 kcal/mol | 29.7 °C
17 | GCGCAGCGAAAGCTTGGC ((..(((....)))..)) | -6.35 kcal/mol | 38.5 °C
18 | GCTGAGCGAAAGCGCCGC ((.(.((....)).).)) | -15.2 kcal/mol | 50.5 °C
19 | CGCGGATGGCTCCGCG ((((((....)))))) | -30.6 kcal/mol | 68.9 °C
20 | GCACTATCGAAAGATTGC (((..(((....)))))) | -17.7 kcal/mol | 30.6 °C
21 | GTGTGCGAAAGCACGCAC ((((((....)))..))) | -9.49 kcal/mol | 61.1 °C
22 | GATCAGAGGGCTGATC ((((((....)))))) | -39.2 kcal/mol | 47.7 °C
23 | GCCTGAGGAAACCCAGGC (((((.(....).))))) | -36.5 kcal/mol | 53.2 °C

Row | Sequence | folding enthalpy [1] | Tm [2]
24 | GTGATCGGAAACAATCAC (((((.(....).))))) | -32.9 kcal/mol | 36.3 °C
25 | GGTGCTGGAAACGGCATC (.(((.(....).))).) | -25.4 kcal/mol | 44.2 °C
26 | GACAGGGAAACCTGTC ((((((....)))))) | -37.8 kcal/mol | 58.9 °C
27 | GGGATAGGAAACTATTCC ((.((((....)))).)) | -34.3 kcal/mol | 40.7 °C
28 | GATGGCGAAAGCCAATC ((((((....))).))) | -14.1 kcal/mol | 50.7 °C
29 | GCAGTCGAAAGACTTGC ((((((....))).))) | -22.6 kcal/mol | 50.4 °C
30 | GACCAAGCGAAAGCTGTC (((..(((....)))))) | -13.5 kcal/mol | 37.2 °C
31 | GATCGAGTGCTCGATC ((((((....)))))) | -58.9 kcal/mol | 53.8 °C
32 | GTCATTGGAAACAACGAC (((.(((....))).))) | -20.9 kcal/mol | 35.5 °C
33 | GTAATCGAAAGATTATAC ((((((....)))..))) | -15.6 kcal/mol | 33.4 °C
34 | GATCACCAGCGTGATC ((((((....)))))) | -43.3 kcal/mol | 53.8 °C
35 | GCGTCAAGACGC ((((....)))) | -29.9 kcal/mol | 55.1 °C
36 | GGATCCGGAAACGGGTCC (((.(((....))).))) | -43.7 kcal/mol | 59.4 °C
37 | GAACAGGGAAACTTGTTC (((((.(....).))))) | -27.2 kcal/mol | 37.1 °C
38 | GCCGTCGGAAACGACGAC (.(((((....))))).) | -13.3 kcal/mol | 54.8 °C
39 | GGGATCGGAAACGATCTC (.(((((....))))).) | -31.9 kcal/mol | 54.2 °C
40 | GGAGTAGCGAAAGCTTCC (((..(((....)))))) | -16.1 kcal/mol | 38.2 °C
41 | GTATTTGAAAAAATAC ((((((....)))))) | -25.2 kcal/mol | 38.1 °C
42 | GGTTCCGGAAACAGAACC (((((.(....).))))) | -35.7 kcal/mol | 41.1 °C
43 | CGAACGGAAACGTATTCG ((((((....)))..))) | -17.7 kcal/mol | 29.1 °C
44 | GCACAACGAAAGTTTTGC (((.(((....))).))) | -37.7 kcal/mol | 46.9 °C
45 | GCTAGCGAAAGCTCGAGC ((((((....)))..))) | -14.6 kcal/mol | 35.6 °C
46 | GAACGCGAAAGCGTGTTC ((((((....)))..))) | -10.5 kcal/mol | 46.6 °C

Row | Sequence | folding enthalpy [1] | Tm [2]
47 | GTCCTCGAAAGAGACGAC ((((((....)))..))) | -20 kcal/mol | 42 °C
48 | GCAGAGCGAAAGCCATGC (((..((....))..))) | -18.9 kcal/mol | 45.7 °C
49 | GAAAACGGAAACGTTCTC ((.((((....)))).)) | -12.7 kcal/mol | 30.4 °C
50 | GCACCGCGAAAGCTATGC (((..((....))..))) | -12.8 kcal/mol | 31.1 °C
51 | GATCATTGTAATGATC ((((((....)))))) | -36 kcal/mol | 50.3 °C
52 | GGAAGGAAACTTCC (((((....))))) | -24.1 kcal/mol | 46 °C
53 | GGTTGATCGAAAGATACC (((..(((....)))))) | -8.74 kcal/mol | 25.5 °C
54 | GATCCGTTTTCGGATC ((((((....)))))) | -42.2 kcal/mol | 61.8 °C
55 | GTAAAGCGAAAGCTATAC (((.(((....))).))) | -15.6 kcal/mol | 41.3 °C
56 | GTTCTCGGAAACGAGAGC (.(((((....))))).) | -27.5 kcal/mol | 48.2 °C
57 | GACACACGAAAGTGGTC (((.(((....)))))) | -20.7 kcal/mol | 49.7 °C
58 | GGCGACGAAAGTCTTGCC ((((((....)))..))) | -19.3 kcal/mol | 48.9 °C
59 | GTCTGCGGAAACGCAGGC (.(((((....))))).) | -19.6 kcal/mol | 63.9 °C
60 | GATCGGTAACCGATC ((((((...)))))) | -35.5 kcal/mol | 56.1 °C
61 | GATCCAAGTGTGGATC ((((((....)))))) | -32.3 kcal/mol | 50.3 °C
62 | GCAACGCGAAAGCCATGC (((..((....))..))) | -7.42 kcal/mol | 29.1 °C
63 | GATCACCCTCGTGATC ((((((....)))))) | -43.6 kcal/mol | 55.8 °C
64 | GTGTCCGAAAGGATTCAC ((((((....)))..))) | -16.3 kcal/mol | 35.3 °C
65 | GAGTACGAAAGTAACTC ((((((....))).))) | -23.4 kcal/mol | 45.4 °C
66 | GGCCATGGAAACATGACC ((.((((....)))).)) | -29.2 kcal/mol | 47.6 °C
67 | GGTAAAGGAAACTTTGCC ((.((((....)))).)) | -28.6 kcal/mol | 42.6 °C
68 | CGACAACGGAAACGTTCG (((..(((....)))))) | -14.3 kcal/mol | 35.9 °C
69 | GGGAAACGAAAGTTCCC (((.(((....)))))) | -28 kcal/mol | 53.4 °C

Row | Sequence | folding enthalpy [1] | Tm [2]
70 | GGGTTCGGAAACGAGCCC (((.(((....))).))) | -57.9 kcal/mol | 58.1 °C
71 | GGGCCTGGAAACGGGTCC ((.((.(....).)).)) | -26.3 kcal/mol | 50.9 °C
72 | GGCGAAACGAAAGTTGCC (((..(((....)))))) | -25.5 kcal/mol | 49.5 °C
73 | GTAACCGGAAACGGTTAC (((((((....))))))) | -38.8 kcal/mol | 65.8 °C
74 | GTGTTACGAAAGTACCAC (((.(((....))).))) | -29.4 kcal/mol | 43.2 °C
75 | GGCCTCCGAAAGGACGCC (((.(((....))).))) | -37.2 kcal/mol | 53.6 °C
76 | GCACAAGAAATTGTGC ((((((....)))))) | -36 kcal/mol | 57.3 °C
77 | GATCTCGCGAGAGATC ((((((....)))))) | -42.1 kcal/mol | 64.2 °C
78 | GCGCATGGAAACGTGTGC ((.((.(....).)).)) | -36.7 kcal/mol | 46.6 °C
79 | GATGACGAAAGTCGCATC ((((((....)))..))) | -11.1 kcal/mol | 30.8 °C
80 | GACTTAGGAAACTAGGTC (((.(((....))).))) | -32.1 kcal/mol | 36.8 °C
81 | GGTACTCGAAAGAGGACC (((.(((....))).))) | -42.7 kcal/mol | 61.5 °C
82 | GTATGGGCGAAAGCCTAC (((..(((....)))))) | -7.19 kcal/mol | 36.9 °C
83 | GTCGAAGCGAAAGCTGAC (((..(((....)))))) | -14.8 kcal/mol | 46.5 °C
84 | GATCGGTTTTCCGATC ((((((....)))))) | -45.1 kcal/mol | 60.1 °C
85 | GCGAGCGTTCGC ((((....)))) | -14.2 kcal/mol | 49 °C
86 | GGAAGCGAAAGCTTATCC ((((((....)))..))) | -9.74 kcal/mol | 34.6 °C
87 | GTGAGCGAAAGCTGACAC ((((((....)))..))) | -16.6 kcal/mol | 41.2 °C
88 | GGACGCGAAAGCGGTCC ((((((....))).))) | -21.2 kcal/mol | 68.8 °C
89 | GCGACGATCGC ((((...)))) | -13.6 kcal/mol | 42.4 °C
90 | CGATTGAAAAATCG (((((....))))) | -27.8 kcal/mol | 46 °C
91 | GAGATGCCGAAAGGCCTC (((..(((....)))))) | -10.1 kcal/mol | 32.1 °C
92 | GCAGTGCGAAAGCGCAGC ((.(.((....)).).)) | -14.2 kcal/mol | 62.3 °C
